Source: PubChem BioAssay (The Scripps Research Institute Molecular Screening Center)
TAAR1 agonist = human TAAR1 agonism; Q96RJ0; AID 624467; actives 0.99% (n = 360,000); CHO RD-HGA16 TAAR1, Fluo-8 calcium fluorescence; vehicle wells 0%, saturating PEA agonist 100%; activation, % at 3 µM;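 active means activation above the mean activation of all test compounds in the run plus 3 SD, cut at about 38% in these data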
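Assay system: CHO-derived RD-HGA16 cells with stable Gα16 and human TAAR1; timing: 17-24 h seeding, 75 min 37 °C dye, 30 min RT; read-out: % activation from peak over basal fluorescence ratio, DMSO-to-PEA scaled; measured by: kinetic Fluo-8 calcium fluorescence; benchmarks: low control DMSO, high control PEA (EC100); doses: 3 µM single concentration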
TAAR1 antag = human TAAR1 antagonism; inhibition, % at 3 µM; CHO RD-HGA16 TAAR1, Fluo-8 calcium fluorescence, antagonist; actives 1.5% (n = 360,000);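 active means inhibition above a per-plate cutoff, the mean inhibition of test compounds on that plate plus 3 SD, cut at about 49% in these data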;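 further: 0% = DMSO plus EC80 beta-PEA response and 100% = DMSO alone without agonist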
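Material: RD-HGA16 CHO cells with stable hTAAR1 and Gα16; Dosing: single nominal final test compound concentration of 3 µM; Schedule: seeding 17-24 h prior, 75-min 37 °C, 30-min RT dye loading; Detection: kinetic Fluo-8 calcium fluorescence measurement; Measure: % inhibition from peak post-agonist over basal fluorescence ratio; Benchmarks: vehicle and agonist controls.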
V1aR counter = counter-screen for oxytocin receptor agonists: human V1a receptor agonists; P37288; CHO-V1R cells, Fluo-8 calcium fluorescence, agonist mode; 0% DMSO, 100% 3 nM vasopressin; activation, % at 3 µM; actives 0.25% (n = 320,000);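 active means activation above the mean activation of all tested compounds plus 3 SD, per screening run, cut at about 20% in these data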;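 further: signal is peak over basal fluorescence ratio across a 100 second FLIPR read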
OXTR ag = human OXTR agonism; P30559; CHO-OTR cells, Fluo-8 calcium fluorescence; normalized: DMSO 0%, oxytocin 100%; activation, % at 3 µM; actives 0.32% (n = 320,000); AID 2435;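 active means activation above the mean of all tested compounds plus 3 SD, cutoff set per screening run, cut at about 20% in these data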;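 further: peak over basal fluorescence ratio from a 100 s FLIPR kinetic read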
Target sequence (P30559 whole entry, looked up): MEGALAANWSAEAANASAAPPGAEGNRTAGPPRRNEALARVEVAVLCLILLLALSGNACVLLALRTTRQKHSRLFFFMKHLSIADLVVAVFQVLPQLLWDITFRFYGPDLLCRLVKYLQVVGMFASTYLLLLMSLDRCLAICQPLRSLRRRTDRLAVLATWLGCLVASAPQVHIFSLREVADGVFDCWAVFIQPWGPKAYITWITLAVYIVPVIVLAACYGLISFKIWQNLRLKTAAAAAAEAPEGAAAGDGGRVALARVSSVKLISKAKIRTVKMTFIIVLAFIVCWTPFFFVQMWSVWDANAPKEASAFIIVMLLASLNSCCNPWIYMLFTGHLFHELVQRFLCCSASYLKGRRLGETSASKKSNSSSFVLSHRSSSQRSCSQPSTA
OXTR potentiate = human OXTR potentiation | AID 2445 | activation, % at 3 µM | CHO-OTR cells, Fluo-8 calcium fluorescence, potentiator mode; 0% = oxytocin EC15, 100% = EC100 | actives 0.061% (n = 320,000) | P30559;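 active means activation above that plate's cutoff, the mean activation of tested compounds plus 3 SD, cut at about 6.6% in these data, passing the limit was not always enough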;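 further: 100% uses oxytocin at 75 nM as the full agonist control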
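System: human OTR in CHO cells / Also added: sub-maximal oxytocin, roughly EC15 / Control set: EC15 oxytocin low, 75 nM oxytocin high / Schedule: 6 min compound pre-incubation at room temperature, 100 s kinetic read / Compound: single-point 3.0 µM / Replication: singlicate / Technique: Fluo-8 calcium dye fluorescence / Read-out basis: % activation of max/min ratio relative to oxytocin controls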
OXTR pot confirm = confirmation of human oxytocin receptor potentiators. shares compounds with OXTR potentiate. CHO-OTR cells, Fluo-8 calcium fluorescence, potentiation; scaled from low-dose to maximal oxytocin. activation, % at 3 µM. 180 tested, under 10 active. AID 434985;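 active means mean percent activation over triplicates above a cutoff set from solvent-only control plates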;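 further: compounds tested in the presence of an EC15 dose of oxytocin; 0% = EC15 oxytocin with DMSO and 100% = EC100 oxytocin with DMSO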
* marks the source's active call; other numbers are inactive results; . = no result shown. Rows were chosen to be rich in hits. Some 2.3% of all compounds tested hit in one or more screens of this group.

SMILES	TAAR1 agonist	TAAR1 antag	V1aR counter	OXTR ag	OXTR potentiate	OXTR pot confirm
COc1ccc(-c2nc(CN3CCC(C(=O)NC4CCCC4)CC3)c(C)o2)cc1OC	3	-18	0	0	16*	-4
O=C(c1ccc(F)cc1F)N1CCN(c2ncccn2)CC1	6	-1	1	6	-9	.
CCCN(CCC)CCNC(=O)CCC(=O)Nc1ccc2nc(N3CCN(C)CC3)cc(C)c2c1	5	-10	1	0	12*	-1
Cc1cc(SCC(=O)c2ccc(Cl)cc2)nc(=O)[nH]1	-1	-14	2	0	12*	1
O=C(Cc1ccc(Cl)cc1)NN1C(=O)c2ccccc2C1=O	9	-9	1	0	-3	.
Cc1c(C(=O)NCCc2ccccc2)oc2ccccc12	-2	5	-1	-2	11*	-10
COc1ccc(OC)c(NC(=O)NCCc2cccc(Cl)c2)c1	35	25	-1	-2	-6	.
CN(Cc1nc2ccccc2c(=O)[nH]1)C(=O)c1ccc(S(=O)(=O)N2CCCC2)cc1	0	6	0	3	13*	-3
COC(=O)[C@]12C[C@H](CC(=O)NCC3CCCCC3)C(=O)N(Cc3ccccc3)C1=C[C@H](C(C)(C)C)O[C@@H]2C	-2	-43	.	.	.	.
O=C(NCc1nnnn1-c1ccc(F)cc1)C1CC(=O)N(c2ccc(F)cc2)C1 (stereo not drawn)	1	-14	0	-1	-9	.
CCOC(=O)c1cnc2cc(-c3ccc(C)cc3)nn2c1-c1ccccc1	7	30	1	2	14*	-11
Cc1cccc(NC(=O)c2nc[nH]c2C(=O)NCCCNC(=O)c2[nH]cnc2C(=O)Nc2cccc(C)c2)c1	10	38	0	2	-4	.
Cc1ccc(CN(Cc2ccco2)S(=O)(=O)c2ccc(S(=O)(=O)NCC3CCCO3)cc2)cc1 (stereo not drawn)	2	22	2	0	-6	.
Cc1cc(=O)c2c(o1)C(=O)c1occc1C2=O	0	-18	.	.	.	.
COc1ccc(-c2ccc(C(=O)NCc3ccncc3)c3occc23)c(C)c1	1	28	.	.	.	.
COC(=O)[C@@H](N[C@H](/C=C/c1ccccc1)[C@@H](O)Cc1ccccc1)c1ccccc1	0	26	.	.	.	.
COc1cc(OC)cc(-c2c(-c3cccs3)c3cc(-c4ccc(C(N)=O)cc4)ccc3n2C)c1	17	-5	2	3	13*	-5
CCOC(=O)N1CCN(C(=O)c2c[nH]c3ccc(S(=O)(=O)N(C)c4cccc(C)c4)cc3c2=O)CC1	5	-1	1	0	-3	.
CCOc1cccc2cc(C(=O)N3CC(C)OC(C)C3)c(=O)oc12 (stereo not drawn)	-1	-11	0	0	-7	.
CC(C)(C)NC(=O)c1cc(C(C)(C)C)c(O)c(C(C)(C)C)c1	15	3	1	-3	10*	-2
COC(=O)C1CC(Cl)CN1c1ncc(C(F)(F)F)cc1Cl (stereo not drawn)	0	-2	-1	-3	16*	-2
O=C(COc1ncnc2ccc(Br)cc12)NC1CCCC1	4	-10	0	1	13*	-6
COc1ccc2c(c1)OC[C@H]1[C@H]2N2C(=O)c3cc(F)ccc3NC(=O)[C@@]2(C)[C@H]1c1ccccc1	-1	7	2	2	13*	-8
Cc1ccc2c(c1)CCCN2C(=O)c1cccs1	12	-15	-1	-2	2	.
CCOc1ccc(CCNC(=O)COC(=O)c2cc(OC)cc(OC)c2)cc1OCC	-2	-14	-1	-2	9.8*	-3
SMILES	TAAR1 agonist	TAAR1 antag	V1aR counter	OXTR ag	OXTR potentiate	OXTR pot confirm
COCCOc1ccc(C(F)(F)F)cc1NC(=O)c1ccccc1	3	11	-1	-2	14*	-2
Cc1ccccc1CN1[C@@H](CC(C)C)COc2cc(Br)ccc2S1(=O)=O	0	-34	.	.	.	.
Cn1c(=O)[nH]c(=O)c2c1nc(Br)n2CC(O)COc1ccc(Cl)cc1 (stereo not drawn)	19	23	8	3	-8	.
OC(c1ccccc1)(c1ccccc1)C1CCN(CCCOc2ccncc2)CC1	33	21	.	.	.	.
Cc1ccc2c(=O)n3c(nc2c1)C(Cc1ccc(O)cc1)NC(=O)c1ccc(Cl)cc1-3 (stereo not drawn)	5	28	2	3	-6	.
CC(=O)N1CCN(S(=O)(=O)c2cccc(C(=O)OCN3C(=O)c4ccccc4C3=O)c2)CC1	6	-5	1	2	11*	-6
COC(=O)c1cc(S(=O)(=O)N2CCCCC2C)c[nH]1 (stereo not drawn)	2	-26	1	0	11*	-8
CCOc1ccc(C(=O)N2CCc3ccccc32)cc1	-1	-3	-1	-2	12*	0
Cc1cc(C(=O)N2CCN(CCc3ccccc3)CC2)no1	0	6	0	1	10*	-2
CC1CCN(C(=O)CN2C(=O)NC(C)(c3ccc4ccccc4c3)C2=O)CC1 (stereo not drawn)	5	-11	3	5	-3	.
COc1cccc(CNC(=O)[C@H]2CCCN2C(=O)[C@H]2CCCN2C(=O)N2CCOCC2)c1	1	0	.	.	.	.
COc1ccc(C(=O)c2ccc(CC(=O)O)s2)cc1	-1	-3	0	0	-6	.
Cn1c(SCC(=O)Nc2ccccc2Oc2ccccc2)nnc1C1CC1	2	-24	-1	-1	-2	.
COc1ccc2cc(S(=O)(=O)N3CCOCC3)ccc2c1	0	4	1	0	11*	-4
CCCOc1ccc(-c2c(C(=O)N/N=C/c3ccc(C)cc3)nnn2-c2nonc2N)cc1	37	-68	1	1	22*	3
Cc1cccnc1Nc1ncnc(N)c1[N+](=O)[O-]	1	-8	1	1	11*	-4
O=C(c1sc2cccc(F)c2c1Cl)N1CCN(c2ncccn2)CC1	4	7	1	-3	-8	.
CCOc1ccccc1NC(=O)c1cccc(NC(=O)CC(c2ccccc2)c2ccccc2)c1	34	21	2	3	26*	9.7*
Cc1ccc(C(=O)Nc2cccc(C(F)(F)F)c2)cc1Nc1cnccn1	5	-6	-1	-1	-7	.
CN(C)c1ccc(-c2csc(C(C)(O)c3cccc(F)c3)n2)cc1 (stereo not drawn)	-1	18	.	.	.	.
COCc1cc(C)nc2sc(C(=O)NCCO)c(-n3cccc3)c12	2	-22	0	0	-6	.
C[C@H](O)[C@@H]1C(=O)N2CCc3c([nH]c4c(-c5ccccc5)cccc34)[C@@H]2C[C@@H]1N(C)C(=O)Nc1cccc2ccccc12	5	27	.	.	.	.
